Measurements taken from ChEMBL document CHEMBL2203235, “Optimization of a natural product-based class of γ-secretase modulators” (J Med Chem, 2012).
pIC50: −log10 of the molar value.

Columns and labels:
[1] = Modulation of gamma secretase in CHO-2B7 cells assessed as reduction in amyloid beta 40 level after 5 hrs by MSD ELISA; type: cell-based; settings: Cricetulus griseus, CHO-2B7, 5 h
[2] = Metabolic stability in human liver microsomes assessed as compound remaining at 1 uM at 60 mins by LC/MS/MS analysis in absence of NADPH; type: ADME, Microsome; settings: liver microsomes, read-out: Stability
Outline: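 Human liver microsomes were run without NADPH as a qualitative read of susceptibility to enzymatic hydrolysis. The read-out was percent parent remaining at 60 min.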

[3] = Modulation of gamma secretase in CHO-2B7 cells assessed as reduction in amyloid beta 42 level after 5 hrs by MSD ELISA; type: cell-based; settings: Cricetulus griseus, CHO-2B7, 5 h
Liver microsomes = assay: Metabolic stability in human liver microsomes at 1 uM after 60 mins by LC/MS/MS analysis; settings: 1 h

| Stability (Liver microsomes) | Compound | pIC50 [1] | remaining at 1 h, 1 µM [2] [%] | pIC50 [3] |
| --- | --- | --- | --- | --- |
| – | CO[C@@H]([C@H]1C[C@@H](C)[C@H]2[C@H](O1)[C@H](O)[C@@]1(C)[C@@H]3CC[C@H]4C(C)(C)[C@@H](O[C@H]5CN(C6COC6)CCO5)CC[C@@]45C[C@@]35CC[C@]21C)C(C)(C)O | 5.00 | 93 | 6.16 |
| – | CC(C)CO[C@@H]([C@H]1C[C@@H](C)[C@H]2[C@H](O1)[C@H](O)[C@@]1(C)[C@@H]3CC[C@H]4C(C)(C)[C@@H](O[C@H]5CN(C6COC6)CCO5)CC[C@@]45C[C@@]35CC[C@]21C)C(C)(C)O | 5.22 | 78 | 5.52 |
| – | CCO[C@@H]([C@H]1C[C@@H](C)[C@H]2[C@H](O1)[C@H](O)[C@@]1(C)[C@@H]3CC[C@H]4C(C)(C)[C@@H](O)CC[C@@]45C[C@@]35CC[C@]21C)C(C)(C)O | 5.26 | 100 | 6.46 |
| – | CC(C)[C@@H](OC(N)=O)[C@H]1C[C@@H](C)[C@H]2[C@H](O1)[C@H](O)[C@@]1(C)[C@@H]3CC[C@H]4C(C)(C)[C@@H](O[C@H]5CNCCO5)CC[C@@]45C[C@@]35CC[C@]21C | 5.77 | 108 | 6.19 |
| – | CC(C)[C@@H](OC(=O)N(C)C)[C@H]1C[C@@H](C)[C@H]2[C@H](O1)[C@H](O)[C@@]1(C)[C@@H]3CC[C@H]4C(C)(C)[C@@H](O[C@H]5CNCCO5)CC[C@@]45C[C@@]35CC[C@]21C | 5.23 | 114 | 6.24 |
| Stable | CC(C)[C@@H](OC(=O)N1CCC1)[C@H]1C[C@@H](C)[C@H]2[C@H](O1)[C@H](O)[C@@]1(C)[C@@H]3CC[C@H]4C(C)(C)[C@@H](OC(=O)N[C@H]5CCNC5=O)CC[C@@]45C[C@@]35CC[C@]21C | 6.00 | – | 6.40 |
| Stable | CCO[C@@H]([C@H]1C[C@@H](C)[C@H]2[C@H](O1)[C@H](O)[C@@]1(C)[C@@H]3CC[C@H]4C(C)(C)[C@@H](O[C@H]5CN(CCN(C)C)CCO5)CC[C@@]45C[C@@]35CC[C@]21C)C(C)(C)O | 5.49 | – | 6.89 |
| Stable | CCO[C@@H]([C@H]1C[C@@H](C)[C@H]2[C@H](O1)[C@H](O)[C@@]1(C)[C@@H]3CC[C@H]4C(C)(C)[C@@H](O[C@H]5CN(CCN6CCOC6=O)CCO5)CC[C@@]45C[C@@]35CC[C@]21C)C(C)(C)O | 5.72 | – | 6.82 |
| Stable | CC(C)[C@@H](OC(=O)N1CCC1)[C@H]1C[C@@H](C)[C@H]2[C@H](O1)[C@H](O)[C@@]1(C)[C@@H]3CC[C@H]4C(C)(C)[C@@H](OC(=O)N[C@@H]5CCNC5=O)CC[C@@]45C[C@@]35CC[C@]21C | 5.23 | – | 6.74 |
| Stable | CC(C)[C@@H](OC(=O)N1CCC1)[C@H]1C[C@@H](C)[C@H]2[C@H](O1)[C@H](O)[C@@]1(C)[C@@H]3CC[C@H]4C(C)(C)[C@@H](OC(=O)N[C@@H]5CCCNC5=O)CC[C@@]45C[C@@]35CC[C@]21C | 5.18 | – | 6.42 |
| Stable | CC(C)[C@@H](OC(=O)N1CCC1)[C@H]1C[C@@H](C)[C@H]2[C@H](O1)[C@H](O)[C@@]1(C)[C@@H]3CC[C@H]4C(C)(C)[C@@H](O[C@H]5CN(C)CCO5)CC[C@@]45C[C@@]35CC[C@]21C | 5.08 | – | 6.11 |
| Stable | CC(C)[C@@H](OC(=O)N1CCC1)[C@H]1C[C@@H](C)[C@H]2[C@H](O1)[C@H](O)[C@@]1(C)[C@@H]3CC[C@H]4C(C)(C)[C@@H](O[C@H]5CN(C(=O)CCC(=O)O)CCO5)CC[C@@]45C[C@@]35CC[C@]21C | 5.14 | – | 6.55 |
| Stable | CC(C)[C@@H](OC(=O)N1CCC1)[C@H]1C[C@@H](C)[C@H]2[C@H](O1)[C@H](O)[C@@]1(C)[C@@H]3CC[C@H]4C(C)(C)[C@@H](OC(=O)N(C)CC(=O)O)CC[C@@]45C[C@@]35CC[C@]21C | 6.32 | – | 5.75 |
| – | CCO[C@H](C(C)C)[C@H]1C[C@@H](C)[C@H]2[C@H](O1)[C@H](O)[C@@]1(C)[C@@H]3CC[C@H]4C(C)(C)[C@@H](O)CC[C@@]45C[C@@]35CC[C@]21C | – | 85 | 5.36 |
| Stable | CCO[C@@H]([C@H]1C[C@@H](C)[C@H]2[C@H](O1)[C@H](O)[C@@]1(C)[C@@H]3CC[C@H]4C(C)(C)[C@@H](O[C@H]5CN(C6(C)COC6)CCO5)CC[C@@]45C[C@@]35CC[C@]21C)C(C)(C)O | 5.24 | – | 6.40 |
| Stable | CC(C)[C@@H](OC(=O)N1CCC1)[C@H]1C[C@@H](C)[C@H]2[C@H](O1)[C@H](O)[C@@]1(C)[C@@H]3CC[C@H]4C(C)(C)[C@@H](OC(=O)NCCC(=O)O)CC[C@@]45C[C@@]35CC[C@]21C | 4.89 | – | 6.21 |
| Stable | CCO[C@@H]([C@H]1C[C@@H](C)[C@H]2[C@H](O1)[C@H](O)[C@@]1(C)[C@@H]3CC[C@H]4C(C)(C)[C@@H](O[C@H]5CN(C6CNC6)CCO5)CC[C@@]45C[C@@]35CC[C@]21C)C(C)(C)O | 5.62 | – | 7.00 |
| Stable | CC(C)[C@@H](OC(=O)N1CCC1)[C@H]1C[C@@H](C)[C@H]2[C@H](O1)[C@H](O)[C@@]1(C)[C@@H]3CC[C@H]4C(C)(C)[C@@H](O[C@H]5CN(C6COC6)CCO5)CC[C@@]45C[C@@]35CC[C@]21C | 4.96 | – | 6.25 |
| Stable | COCCN1CCO[C@@H](O[C@H]2CC[C@]34C[C@]35CC[C@]3(C)[C@@H]6[C@H](O[C@@H]([C@H](OC(=O)N7CCC7)C(C)C)C[C@H]6C)[C@H](O)[C@@]3(C)[C@@H]5CC[C@H]4C2(C)C)C1 | 5.28 | – | 6.28 |

| Compound | Stability (Liver microsomes) | pIC50 [1] | remaining at 1 h, 1 µM [2] [%] | pIC50 [3] |
| --- | --- | --- | --- | --- |
| CCO[C@@H]([C@H]1C[C@@H](C)[C@H]2[C@H](O1)[C@H](O)[C@@]1(C)[C@@H]3CC[C@H]4C(C)(C)[C@@H](O[C@H]5CN(CCF)CCO5)CC[C@@]45C[C@@]35CC[C@]21C)C(C)(C)O | Stable | 5.33 | – | 6.62 |
| CC(C)[C@@H](OC(=O)N1CCC1)[C@H]1C[C@@H](C)[C@H]2[C@H](O1)[C@H](O)[C@@]1(C)[C@@H]3CC[C@H]4C(C)(C)[C@@H](OC(=O)N(C)C)CC[C@@]45C[C@@]35CC[C@]21C | Stable | 5.85 | – | 5.89 |
| CCO[C@@H]([C@H]1C[C@@H](C)[C@H]2[C@H](O1)[C@H](O)[C@@]1(C)[C@@H]3CC[C@H]4C(C)(C)[C@@H](O[C@H]5CN(CCCC(=O)O)CCO5)CC[C@@]45C[C@@]35CC[C@]21C)C(C)(C)O | Stable | 5.19 | – | 6.20 |
| CCO[C@@H]([C@H]1C[C@@H](C)[C@H]2[C@H](O1)[C@H](O)[C@@]1(C)[C@@H]3CC[C@H]4C(C)(C)[C@@H](OC(=O)N5CC[C@H](C(=O)O)C5)CC[C@@]45C[C@@]35CC[C@]21C)C(C)(C)O | Stable | 4.77 | – | 6.40 |
| CCO[C@@H]([C@H]1C[C@@H](C)[C@H]2[C@H](O1)[C@H](O)[C@@]1(C)[C@@H]3CC[C@H]4C(C)(C)[C@@H](O[C@H]5CN([C@H]6CCOC6)CCO5)CC[C@@]45C[C@@]35CC[C@]21C)C(C)(C)O | Stable | 5.21 | – | 6.38 |
| CCO[C@@H]([C@H]1C[C@@H](C)[C@H]2[C@H](O1)[C@H](O)[C@@]1(C)[C@@H]3CC[C@H]4C(C)(C)[C@@H](O[C@H]5CN(C(=O)C(C)C)CCO5)CC[C@@]45C[C@@]35CC[C@]21C)C(C)(C)O | Stable | 5.46 | – | 6.77 |
| CC(C)CC(=O)N1CCO[C@@H](O[C@H]2CC[C@]34C[C@]35CC[C@]3(C)[C@@H]6[C@H](O[C@@H]([C@H](OC(=O)N7CCC7)C(C)C)C[C@H]6C)[C@H](O)[C@@]3(C)[C@@H]5CC[C@H]4C2(C)C)C1 | Stable | 4.96 | – | 5.89 |
| CC(=O)N1CCN(C(=O)O[C@H]2CC[C@]34C[C@]35CC[C@]3(C)[C@@H]6[C@H](O[C@@H]([C@H](OC(=O)N7CCC7)C(C)C)C[C@H]6C)[C@H](O)[C@@]3(C)[C@@H]5CC[C@H]4C2(C)C)CC1 | Stable | 5.29 | – | 6.72 |
| CCO[C@@H]([C@H]1C[C@@H](C)[C@H]2[C@H](O1)[C@H](O)[C@@]1(C)[C@@H]3CC[C@H]4C(C)(C)[C@@H](O[C@H]5CN(CCC(=O)O)CCO5)CC[C@@]45C[C@@]35CC[C@]21C)C(C)(C)O | Stable | 5.02 | – | 6.51 |
| CCO[C@@H]([C@H]1C[C@@H](C)[C@H]2[C@H](O1)[C@H](O)[C@@]1(C)[C@@H]3CC[C@H]4C(C)(C)[C@@H](O[C@H]5CN([C@@H]6CCOC6)CCO5)CC[C@@]45C[C@@]35CC[C@]21C)C(C)(C)O | Stable | 5.52 | – | 6.74 |
| CCO[C@@H]([C@H]1C[C@@H](C)[C@H]2[C@H](O1)[C@H](O)[C@@]1(C)[C@@H]3CC[C@H]4C(C)(C)[C@@H](O[C@H]5CN(C6CCOCC6)CCO5)CC[C@@]45C[C@@]35CC[C@]21C)C(C)(C)O | Stable | 5.30 | – | 6.46 |
